Screening data: PubChem, Johns Hopkins Ion Channel Center
hERG rescue: shields human hERG channel from block by proarrhythmic agents; Q12809; CHO-hERG, FluxOR thallium flux, dofetilide IC70 present; activation (rescue from dofetilide block), less the hit threshold, % at 10 µM; 0.51% of 310,000 active;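 active = activation above the mean of controls blocked by dofetilide plus 5 SD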;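 also: thallium influx through hERG after potassium depolarization seen as dye fluorescence rise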
KCNK9 inh: inhibitors of human KCNK9 two-pore domain potassium channel | Q9NPC2 | HEK293 KCNK9, FluxOR thallium flux fluorescence; stronger effect = lower value | B-score at 10 µM | 1.2% of 310,000 active | AID 488922;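 active = ratio B-score over 3 SD below the library mean, with starting fluorescence within 5 SD of its mean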;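 also: negative B-score means less thallium flux so channel inhibition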
KCNK3 inh: human KCNK3 channel inhibition, primary screen. O14649. CHO-KCNK3 thallium flux, FluxOR fluorescence; stronger effect = lower value. B-score at 10 µM. 0.84% of 340,000 active. AID 602410;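 active = B-score under library mean minus 4 SD, starting fluorescence ratio at most library mean plus 5 SD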;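 also: more negative B-score means stronger inhibition of thallium flux through KCNK3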
KCNQ1 act: potentiates or activates the human KCNQ1 potassium channel; CHO-K1 KCNQ1, thallium flux FluxOR fluorescence; stronger effect = higher value; P51787; 0.35% of 310,000 active; AID 2648; B-score at 10 µM;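 active = fluorescence ratio B-score, a plate-corrected score, at least three library SD, with initial intensity B-score within 5 SD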
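Assay system: CHO-K1 cells stably expressing KCNQ1; Medium: assay buffer with matched DMSO; Also added: K+/Tl+ depolarizing stimulus; Dosing: single dose; Timing: dye 90 min, compound 20 min, room temperature; Measured by: kinetic FluxOR thallium fluorescence, 10-s 1-Hz baseline, 110-s post-stimulus read; Read-out: peak-minus-minimum fluorescence over initial fluorescence, negative-control normalized, B-scored.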
KCNQ1 inh: human KCNQ1 channel inhibition; CHO-K1 KCNQ1, FluxOR thallium flux fluorescence; stronger effect = higher value; 1.3% of 310,000 active; B-score at 10 µM; AID 2642; P51787;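 active = compounds whose thallium flux B-score, printed positive for inhibition, exceeds three library SD while starting fluorescence stays within three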;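 also: channel opened by potassium depolarization with thallium stimulus after 20 min compound exposure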
Kir21 inh: Kir2.1 (mouse) channel inhibition | B-score at 10 µM | HEK293-Kir2.1, FluxOR thallium flux fluorescence; stronger effect = lower value | 0.85% of 310,000 active | P35561;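 active = fluorescence ratio B-score at or below minus 3 SD of library scores, with starting-brightness B-score within 2 SD, cut at about -4.2 in these data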;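 also: channel flux triggered by added potassium and thallium sulfate stimulus; B-score of peak minus minimum fluorescence over baseline after thallium stimulus; more negative B-score means stronger Kir2.1 block with less thallium influx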
KCNQ1 block val: human KCNQ1 channel inhibition, validation assay. shares compounds with KCNQ1 inh. KCNQ1 cell line, FluxOR thallium flux fluorescence. inhibition, % at 10 µM. 93% of 1,600 active;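 active = primary screen active, with duplicate mean exceeding buffer control mean plus 3 SD of buffer wells, cut at about 28% in these data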;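 also: 0% = buffer control ratio and 100% = XE991 inhibitor control ratio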
CHO KCNQ1 ctr: counter-screen for KCNQ1 inhibitors: effect in parental CHO cells. shares compounds with KCNQ1 inh. parental CHO-K1, FluxOR thallium flux fluorescence ratio; stronger effect = lower value; zero means no signal rise above baseline. fluorescence ratio (Tl flux) at 10 µM. 21% of 1,600 active. AID 588366;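 active = mean of duplicate thallium-flux fluorescence ratios in parental host cells more than 5 SD below the buffer control mean, cut at about 0.38 in these data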;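 also: ratio is peak minus minimum fluorescence divided by baseline fluorescence; actives read low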
KCNQ2 inh: rat KCNQ2 inhibition in KCNQ1 inhibitor specificity screen; shares compounds with KCNQ1 inh; KCNQ2 cells, FluxOR thallium flux fluorescence; inhibition, % at 10 µM; 71% of 1,600 active; AID 651746;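 active = mean percent inhibition of the KCNQ2 thallium signal more than 5 SD above the buffer-only control wells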;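 also: KCNQ2 expressed in CHO cells; 0% = buffer control wells and 100% = XE-991 inhibitor control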
KCNQ1-KCNE1 inh: selectivity of KCNQ1 inhibitors: inhibition of human KCNQ1/KCNE1 channel | KCNQ1/KCNE1 cells, FluxOR thallium flux fluorescence | 77% of 1,600 active | inhibition, % at 10 µM | AID 652147 | shares compounds with KCNQ1 inh;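 active = mean percent inhibition of duplicate wells above the buffer-only control mean plus 3 SD of those controls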;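 also: 0% = buffer only wells and 100% = XE-991 inhibitor control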
The depositor's hits bear a star; i = inactive; / = no result given; + = active, no number. An excerpt weighted towards active compounds, which were near 3.7% of everything screened.

SMILES	hERG rescue	KCNK9 inh	KCNK3 inh	KCNQ1 act	KCNQ1 inh	Kir21 inh	KCNQ1 block val	CHO KCNQ1 ctr	KCNQ2 inh	KCNQ1-KCNE1 inh
CCOC(=O)C1(Cc2cccc(F)c2)CCN(Cc2ccc(COC)o2)CC1	-13	i	i	i	i	-0.66	/	/	/	/
COC(=O)c1ccc(NC(=O)c2ccc(NC(=O)c3ccco3)cc2)cc1	-4	i	i	i	6*	-0.31	0	0.51	i	55%*
O=C1Cc2c([nH]c3ccc([N+](=O)[O-])cc23)-c2ccccc2N1	/	/	i	/	/	/	/	/	/	/
O=C(NC(=S)Nc1cnc2ccccc2c1)c1ccccc1	-8	i	i	i	i	-0.74	/	/	/	/
Cc1ccc(S(=O)(=O)Nc2ccc(SC(F)F)cc2)c(C)c1	-10	i	i	i	6*	-0.48	26*	0.45	i	136%*
CCOc1ncccc1C(=O)OCC(=O)NC(=O)NC(C)C	-12	i	i	i	8*	-2.5	0	0.51	i	i
CCS(=O)(=O)c1ncc(Cl)c(C(=O)Nc2ccccc2OC)n1	-10	i	i	i	11*	0	73*	0.38	63%*	66%*
Cc1ccccc1C(=O)N1CCC(C(=O)N2CCCc3ccccc32)CC1	/	/	i	/	/	/	/	/	/	/
CN1/C(=C\C=C(C#N)C#N)C(C)(C)c2ccccc21	-10	i	i	i	26*	-0.54	+	0.015*	i	i
CCCCNC(=O)[C@@H]1CC=C[C@@H]2CCN(C3CC3)C(=O)[C@@H]21	-2	i	i	i	i	1.2	/	/	/	/
O=c1ccc2c(-c3ccccc3)c3ccc(O)cc3oc-2c1	-50	i	i	i	24*	-16	+	0*	i	i
Cc1[nH]c2ccccc2c1C(=O)C(=O)N1CCN(c2cccc(Cl)c2)CC1	-12	i	i	i	i	1.1	/	/	/	/
COc1cccc(-c2cc(C(=O)NCCCn3ccnc3)no2)c1	-17	i	i	i	i	-0.46	/	/	/	/
CC(=O)C1=C(C)NC(C)=C(C(C)=O)C1c1ccccc1	-12	i	i	i	i	-0.98	/	/	/	/
CCOc1ccc(NC(=S)Nc2ccc3nsnc3c2)cc1	-2	i	i	i	6*	-0.18	82*	0.49	70%*	48%*
Cc1ccc(S(=O)(=O)N(Cc2ccc(Cl)cc2)c2ccccc2C(=O)NCc2ccco2)cc1	-10	i	i	i	i	-0.75	/	/	/	/
CC(C)(C)c1csc(NC(=O)C2COc3ccccc3O2)n1 (stereo not drawn)	-9	i	i	i	7*	-0.2	68*	0.52	60%*	80%*
CC(C)(C)c1ccc(C(=O)NNC(=O)c2cccc(Br)c2)cc1	-5	i	i	i	i	1.6	/	/	/	/
CCN=C(NCC)SC1CC(=O)N(c2cccc(OC)c2)C1=O (stereo not drawn)	-23	i	i	i	11*	1	64*	0.44	71%*	62%*
Cc1csc2ncnc(NC3CCN(Cc4ccccc4)CC3)c12	-17	i	i	i	8*	-0.84	26*	0.53	i	57%*
